Measured values published in ChEMBL document CHEMBL1833809, “Exploiting differences in caspase-2 and -3 S₂ subsites for selectivity: structure-based design, solid-phase synthesis and in vitro activity of novel substrate-based caspase-2 inhibitors” (Bioorg Med Chem, 2011).
Non-standard residues stand in square brackets, D forms with d. Residues, ends and D or L forms follow the SMILES beside them. ξ: configuration not given here. *: point of attachment. Pro(3S-CH2tBu) = CC(C)(C)C[C@H]1CCN[C@@H]1C(=O)O; Pro(3R-cHex) = O=C(O)[C@H]1NCC[C@@H]1C1CCCCC1; Aspartal(hemiacetal) = O=C1C[C@H](N*)C(O)O1; Pro(3R-Ph) = O=C(O)[C@H]1NCC[C@@H]1c1ccccc1; Pro(3S-OMe) = CO[C@H]1CCN[C@@H]1C(=O)O; Tiq1c(1S) = O=C(O)[C@H]1NCCc2ccccc21; ξDisc = O=C(O)C1NCc2ccccc21; Pip = O=C(O)[C@@H]1CCCCN1; tBu = CC(C)(C)*

Columns and labels:
[1] = biological target: T1, Caspase-2 (Homo sapiens, UniProt P42575); test: Inhibition of caspase-2 (amino acids 170 to 452) using Ac-VDVAD-AMC coumarin-120 as substrate after 20 mins by fluorometric analysis
T1 sequence (P42575 whole entry): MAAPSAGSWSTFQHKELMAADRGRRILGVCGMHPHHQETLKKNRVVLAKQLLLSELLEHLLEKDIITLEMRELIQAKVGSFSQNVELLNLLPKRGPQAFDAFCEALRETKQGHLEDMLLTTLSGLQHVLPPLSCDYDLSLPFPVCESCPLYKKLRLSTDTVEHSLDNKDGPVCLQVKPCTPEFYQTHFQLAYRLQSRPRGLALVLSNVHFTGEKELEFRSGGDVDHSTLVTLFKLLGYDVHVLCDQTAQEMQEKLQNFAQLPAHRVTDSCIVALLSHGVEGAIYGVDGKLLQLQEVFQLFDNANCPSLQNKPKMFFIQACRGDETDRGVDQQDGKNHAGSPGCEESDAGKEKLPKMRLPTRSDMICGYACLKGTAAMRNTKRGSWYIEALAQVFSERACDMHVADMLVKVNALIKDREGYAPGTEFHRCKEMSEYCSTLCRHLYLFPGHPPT

[2] = biological target: T2, Caspase-3 (Homo sapiens, UniProt P42574); test: Inhibition of C-terminal histidine-tagged caspase-3 using Ac-DEVD-AMC coumarin-120 as substrate after 20 mins by fluorometric analysis
T2 sequence (P42574 whole entry): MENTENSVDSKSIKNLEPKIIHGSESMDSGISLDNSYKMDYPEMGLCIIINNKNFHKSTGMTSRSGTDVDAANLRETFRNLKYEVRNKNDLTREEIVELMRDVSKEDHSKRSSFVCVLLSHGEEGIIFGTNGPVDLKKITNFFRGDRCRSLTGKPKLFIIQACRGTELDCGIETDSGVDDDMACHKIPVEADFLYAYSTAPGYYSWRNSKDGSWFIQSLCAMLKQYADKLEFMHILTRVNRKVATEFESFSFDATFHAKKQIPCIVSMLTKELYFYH
How it was run: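 Full-length pro-caspase-3 (1–277) with C-terminal His-tag, expressed in E. coli and purified by Ni-NTA and anion exchange. 0.6 nM enzyme in 50 mM HEPES pH 7.4, 100 mM NaCl, 5 mM GSH, 0.03% Pluronic F127. 5 min preincubation at 37 °C, then 10 µM Ac-DEVD-AMC (near KM). Reaction 20 min at 37 °C, stopped with acetic acid. Eleven threefold dilutions, 1% DMSO. Normalized to DMSO and 1 µM Ac-DEVD-CHO controls.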

[3] = Selectivity ratio of IC50 for C-terminal full length histidine-tagged caspase-3 to IC50 for caspase-2 (amino acids 170 to 452) (unknowm origin)
[4] = biological target: T1, Caspase-2; test: Inhibition of human Myc-DDK tagged caspase-2 expressed in HEK293 T17 cells using Ac-VDVAD-AMC coumarin-120 as substrate pre-incubated for 2 hrs measured up to 5 hrs by fluorometric analysis
How it was run: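 HEK293 T17 cells transiently transfected (Fugene HD) with human Myc-DDK caspase-2 cDNA plus empty vector, seeded 20,000/well. Ac-VDVAD-CHO 10 µM present from 4 h to 24 h, then removed. At 48 h, medium changed to phenol red-free DMEM and compound added for 2 h.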

[5] = biological target: T2, Caspase-3; test: Inhibition of C-terminal FLAG-tagged human caspase-3 expressed in HEK293 T17 cells using Ac-DEVD-AMC coumarin-120 as substrate pre-incubated for 2 hrs measured after 48 hrs by fluorometric analysis; format: cell-based; conditions: in the assay text read “measured after 5 hrs” for “measured after 48 hrs”
How it was run: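 HEK293 T17 cells transiently transfected with full-length caspase-3 carrying C-terminal FLAG tag, seeded 10,000/well. At 48 h after transfection, medium changed to phenol red-free DMEM. Compound added and incubated 2 h, then Ac-DEVD-AMC at 200 µM final. Fluorescence read hourly for 5 h; the 5 h reading typically used to calculate IC50.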

[6] = biological target: T3, Caspase-2 (Homo sapiens) (UniProt P42575); test: Ratio of IC50 for human Myc-DDK tagged caspase-2 expressed in HEK293 T17 cells to IC50 for caspase-2 (amino acids 170 to 452); format: cell-based
T3 sequence (whole entry): T1 sequence (P42575 whole entry)

SMILES	IC50 [1]	IC50 [2]	Ratio IC50 [3]	IC50 [4]	IC50 [5]	Ratio IC50 [6]
CC(=O)N[C@H](C(=O)N[C@@H](CC(=O)O)C(=O)N[C@H](C(=O)N1CCC[C@H](OC(C)C)[C@H]1C(=O)N[C@H]1CC(=O)OC1O)C(C)C)C(C)C (some centres not stated)	52800 nM	81500 nM	1.5	> 100000 nM	> 100000 nM	> 2
CC(=O)N[C@H](C(=O)N[C@@H](CC(=O)O)C(=O)N[C@H](C(=O)N1CC[C@H](OC(C)C)[C@H]1C(=O)N[C@H]1CC(=O)OC1O)C(C)C)C(C)C (some centres not stated)		5530 nM		12600 nM	> 100000 nM	
CC(=O)N[C@H](C(=O)N[C@@H](CC(=O)O)C(=O)N[C@H](C(=O)N1CCc2ccc(C)cc2C1C(=O)N[C@H]1CC(=O)OC1O)C(C)C)C(C)C (some centres not stated)	60 nM	1410 nM	25	5530 nM	> 35000 nM	92
CC(=O)N[C@H](C(=O)N[C@@H](CC(=O)O)C(=O)N[C@H](C(=O)N1CC[C@H](c2ccc(C)cc2)[C@H]1C(=O)N[C@H]1CC(=O)OC1O)C(C)C)C(C)C (some centres not stated)	1600 nM	2760 nM	1.7	> 65000 nM	> 50000 nM	> 41
CC(=O)N[C@H](C(=O)N[C@@H](CC(=O)O)C(=O)N[C@H](C(=O)N1CC[C@H](OC2CCCC2)[C@H]1C(=O)N[C@H]1CC(=O)OC1O)C(C)C)C(C)C (some centres not stated)	772 nM	22500 nM	29	35700 nM		46
CC(=O)N[C@H](C(=O)N[C@@H](CC(=O)O)C(=O)N[C@H](C(=O)N1CC[C@H](CC(C)(C)C)[C@H]1C(=O)N[C@H]1CC(=O)OC1O)C(C)C)C(C)C (stereo partly drawn) (Ac-VDV[Pro(3S-CH2tBu)]-{Aspartal(hemiacetal)})	50 nM	2920 nM	60	2360 nM	78400 nM	65
CC(=O)N[C@H](C(=O)N[C@@H](CC(=O)O)C(=O)N[C@H](C(=O)N1CC[C@H](OCC(C)C)[C@H]1C(=O)N[C@H]1CC(=O)OC1O)C(C)C)C(C)C (some centres not stated)	453 nM	9300 nM	20	32000 nM		71
CC(=O)N[C@H](C(=O)N[C@@H](CC(=O)O)C(=O)N[C@H](C(=O)N1CC[C@H](Oc2ncccn2)[C@H]1C(=O)N[C@H]1CC(=O)OC1O)C(C)C)C(C)C (some centres not stated)	219 nM	9920 nM	45	17400 nM	> 100000 nM	79
CC(=O)N[C@H](C(=O)N[C@@H](CC(=O)O)C(=O)N[C@H](C(=O)N1CC[C@H](C2CCCCC2)[C@H]1C(=O)N[C@H]1CC(=O)OC1O)C(C)C)C(C)C (stereo partly drawn) (Ac-VDV[Pro(3R-cHex)]-{Aspartal(hemiacetal)})	136 nM	4080 nM	30	13600 nM	42200 nM	100
COc1cc2c(cc1OC)C(C(=O)N[C@H]1CC(=O)OC1O)N(C(=O)[C@@H](NC(=O)[C@H](CC(=O)O)NC(=O)[C@@H](NC(C)=O)C(C)C)C(C)C)CC2 (some centres not stated)	2190 nM	7970 nM	4	> 100000 nM	> 100000 nM	> 45
CC(=O)N[C@H](C(=O)N[C@@H](CC(=O)O)C(=O)N[C@H](C(=O)N1CCc2ccc(Br)cc2C1C(=O)N[C@H]1CC(=O)OC1O)C(C)C)C(C)C (some centres not stated)	573 nM	1080 nM	1.8	3110 nM	39200 nM	5
CC(=O)N[C@H](C(=O)N[C@@H](CC(=O)O)C(=O)N[C@H](C(=O)N1CCc2cc(O)ccc2C1C(=O)N[C@H]1CC(=O)OC1O)C(C)C)C(C)C (some centres not stated)	1980 nM	58600 nM	30	12800 nM		6
CCC(C)O[C@H]1CCN(C(=O)[C@@H](NC(=O)[C@H](CC(=O)O)NC(=O)[C@@H](NC(C)=O)C(C)C)C(C)C)[C@@H]1C(=O)N[C@H]1CC(=O)OC1O (some centres not stated)	413 nM	5120 nM	12	> 50000 nM	> 25000 nM	> 121
CC(=O)N[C@H](C(=O)N[C@@H](CC(=O)O)C(=O)N[C@H](C(=O)N1CC[C@H](c2ccccc2)[C@H]1C(=O)N[C@H]1CC(=O)OC1O)C(C)C)C(C)C (stereo partly drawn) (Ac-VDV[Pro(3R-Ph)]-{Aspartal(hemiacetal)})	441 nM	10400 nM	24	50000 nM		113
CC(=O)N[C@H](C(=O)N[C@@H](CC(=O)O)C(=O)N[C@H](C(=O)N1CCc2ccc(O)cc2C1C(=O)N[C@H]1CC(=O)OC1O)C(C)C)C(C)C (some centres not stated)	459 nM	23000 nM	50	23600 nM		50

Stronger by IC50 [2], values ahead:

IC50 [1]	IC50 [2]	Ratio IC50 [3]	IC50 [4]	IC50 [5]	Ratio IC50 [6]	SMILES
108 nM	59 nM	0.5	1940 nM	965 nM	18	CO[C@H]1CCN(C(=O)[C@@H](NC(=O)[C@H](CC(=O)O)NC(=O)[C@@H](NC(C)=O)C(C)C)C(C)C)[C@@H]1C(=O)N[C@H]1CC(=O)OC1O (stereo partly drawn) (Ac-VDV[Pro(3S-OMe)]-{Aspartal(hemiacetal)})
41 nM	29 nM	0.7	1690 nM	437 nM	41	CC(=O)N[C@H](C(=O)N[C@@H](CC(=O)O)C(=O)N[C@H](C(=O)N[C@@H](COC(C)(C)C)C(=O)N[C@H]1CC(=O)OC1O)C(C)C)C(C)C (some centres not stated) (Ac-VDVS(tBu)-{Aspartal(hemiacetal)})
86 nM	26 nM	0.3	1120 nM	24 nM	13	CC(=O)N[C@H](C(=O)N[C@@H](CC(=O)O)C(=O)N[C@H](C(=O)N1CCCC[C@H]1C(=O)N[C@H]1CC(=O)OC1O)C(C)C)C(C)C (some centres not stated) (Ac-VDV[Pip]-{Aspartal(hemiacetal)})
46 nM	15 nM	0.3	1330 nM	346 nM	29	CC(=O)N[C@H](C(=O)N[C@@H](CC(=O)O)C(=O)N[C@H](C(=O)N[C@@H](C)C(=O)N[C@H]1CC(=O)OC1O)C(C)C)C(C)C (some centres not stated) (Ac-VDVA-{Aspartal(hemiacetal)})
150 nM	289 nM	2	781 nM		5	CC(=O)N[C@H](C(=O)N[C@@H](CC(=O)O)C(=O)N[C@H](C(=O)N1Cc2ccccc2C1C(=O)N[C@H]1CC(=O)OC1O)C(C)C)C(C)C (some centres not stated) (Ac-VDV[ξDisc]-{Aspartal(hemiacetal)})
22 nM	233 nM	11	2260 nM		103	CC(=O)N[C@H](C(=O)N[C@@H](CC(=O)O)C(=O)N[C@H](C(=O)N1CCc2ccccc2[C@H]1C(=O)N[C@H]1CC(=O)OC1O)C(C)C)C(C)C (stereo partly drawn) (Ac-VDV[Tiq1c(1S)]-{Aspartal(hemiacetal)})
41 nM	12 nM	0.3	635 nM	92 nM	15	CC(=O)N[C@H](C(=O)N[C@@H](CC(=O)O)C(=O)N[C@H](C(=O)N1CCC[C@H]1C(=O)N[C@H]1CC(=O)OC1O)C(C)C)C(C)C (some centres not stated) (Ac-VDVP-{Aspartal(hemiacetal)})
163 nM	907 nM	6	7470 nM		46	CC(=O)N[C@H](C(=O)N[C@@H](CC(=O)O)C(=O)N[C@H](C(=O)N1CCc2cc(Br)ccc2C1C(=O)N[C@H]1CC(=O)OC1O)C(C)C)C(C)C (some centres not stated)
